For assay [1], the system named is Mycobacterium ulcerans. Put plainly: Antimicrobial activity against wild type Mycobacterium ulcerans ATCC 19423 infected BALB/c mouse assessed as delay to time to foodpad swelling. Type of assay: functional, organism-based.
Assay [2] concerns Mycobacterium ulcerans. Nature of the assay: Antimicrobial activity against wild type Mycobacterium ulcerans Mu1059 infected BALB/c mouse assessed as reduction in foodpad CFU count after 4 weeks.
In assay [3] the test system is Mycobacterium ulcerans. Nature of the assay: Antimicrobial activity against Mycobacterium ulcerans Mu1059 expressing luxAB from vibrio harveyi infected BALB/c mouse assessed as reduction in foodpad CFU count after 4 weeks. It counts as functional, organism-based. The procedure, abridged:
(§1)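 Preventive footpad model in female BALB/c mice: treatment started 2 weeks post-infection and was given 5 days/week for 4 weeks (RIF 10 mg/kg gavage; STR 150 mg/kg s.c.). Five mice/group were sacrificed weekly. Footpads were minced in 2 ml PBS, and serial dilutions were plated in duplicate on selective 7H11 at 32°C for 3–4 months. Detection limit was 2 CFU/footpad. Log CFU was compared with day 0 by t test or ANOVA/Dunnett.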

Assay [4] concerns Mycobacterium ulcerans. Nature of the assay: Antimicrobial activity against Mycobacterium ulcerans Mu1059 expressing luxAB from vibrio harveyi infected BALB/c mouse assessed as delay to time to foodpad swelling. Type of assay: functional. The method in brief: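 Female BALB/c mice, 4 weeks old, were infected in the left hind footpad with 0.03 ml of bacterial suspension in PBS. From week 2 (lesion index 0), treatment ran for 4 weeks, 5 days/week, with drugs in water, 0.2 ml: RIF 10 mg/kg by gavage; STR or KAN 150 mg/kg subcutaneously. After treatment, 15 mice/group were scored weekly for 23 weeks; swelling was defined as lesion index 1.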

Assay [5] concerns Mycobacterium ulcerans. Nature of the assay: Antimicrobial activity against recombinant Mycobacterium ulcerans Mu1059 expressing luxAB from vibrio harveyi infected BALB/c mouse assessed as reduction in foodpad relative light unit after 2 weeks relative to basal level. Type of assay: functional, organism-based. The method in brief: (§2)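 Same preventive schedule, with five mice/group sacrificed weekly. Each minced footpad homogenate (in 2 ml PBS) was read by taking a 200-µl sample, adding 20 µl of 1% decanal, and measuring light for 4 s immediately on a luminometer, in duplicate. Log-transformed RLU was compared with day 0 by unpaired t test or one-way ANOVA with Dunnett's posttest (alpha 0.05).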

In assay [6] the test system is Mycobacterium ulcerans. Nature of the assay: Antimicrobial activity against recombinant Mycobacterium ulcerans Mu1059 expressing luxAB from vibrio harveyi infected BALB/c mouse assessed as reduction in foodpad relative light unit after 1 week relative to basal level. It counts as functional, organism-based. The procedure, abridged:
as §2

Assay [7] relates to Mycobacterium ulcerans. Put plainly: Antimicrobial activity against recombinant Mycobacterium ulcerans Mu1059 expressing luxAB from vibrio harveyi infected BALB/c mouse assessed as reduction in foodpad CFU count after 2 weeks relative to basal level. It counts as functional, organism-based. The procedure, abridged: as §1
Assay [8] relates to Mycobacterium ulcerans. Nature of the assay: Antimicrobial activity against recombinant Mycobacterium ulcerans Mu1059 expressing luxAB from vibrio harveyi infected BALB/c mouse assessed as reduction in foodpad CFU count after 1 week relative to basal level. It counts as functional, organism-based. The procedure, abridged:
as §1

Active and inactive are the calls of the source.

Consider `NC[C@H]1O[C@H](O[C@H]2[C@H](O)[C@@H](O[C@H]3O[C@H](CO)[C@@H](O)[C@H](N)[C@H]3O)[C@H](N)C[C@@H]2N)[C@H](O)[C@@H](O)[C@@H]1O` [KANAMYCIN], for which the outcome in assay [1] and in assay [3] was inactive. The outcome in assay [2] was Active. The Time in assay [4] stood at 3 weeks.

As for `CN[C@@H]1[C@H](O[C@H]2[C@H](O[C@H]3[C@H](O)[C@@H](O)[C@H](N=C(N)N)[C@@H](O)[C@@H]3N=C(N)N)O[C@@H](C)[C@]2(O)C=O)O[C@@H](CO)[C@H](O)[C@H]1O`, the outcome in assay [1] was inactive. The result in assay [5], in assay [6], in assay [3], in assay [7] and in assay [8] was Active.

(Values after ChEMBL document CHEMBL1687835, “Using bioluminescence to monitor treatment response in real time in mice with Mycobacterium ulcerans infection” (2011).)
